Test results taken from ChEMBL document CHEMBL1158358, “Synthesis, antimicrobial and cytotoxic activities of some 5-arylidene-4-thioxo-thiazolidine-2-ones” (Eur J Med Chem, 2009).
Converted amounts (≈) assume the structure as drawn.

Assays:
Type in all cases: functional
Staphylococcus aureus [1] = experiment: Antimicrobial activity against Staphylococcus aureus UFPEDA 01 at 10 ug/disk after 24 hrs by disk diffusion method; details: UFPEDA 01, 24 h, read-out: IZ
Staphylococcus aureus [2] = experiment: Antimicrobial activity against multidrug-resistant Staphylococcus aureus H.C. 21141 isolate after 20 hrs by twofold serial dilution technique; details: H.C. 21141, 20 h
Outline: (§1)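 Twofold serial dilution MIC in agar plates against Gram-positive strains and multidrug-resistant clinical isolates. Inoculum applied was 10⁵ CFU/plate. Plates with culture medium plus DMSO served as negative control. MIC was read after incubation at 35 °C for 20 h.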

Enterococcus faecalis [3] = experiment: Antimicrobial activity against Enterococcus faecalis UFPEDA 138 at 10 ug/disk after 24 hrs by disk diffusion method; details: UFPEDA 138, 24 h, read-out: IZ
Staphylococcus aureus [4] = experiment: Antimicrobial activity against Staphylococcus aureus UFPEDA 01 after 20 hrs by twofold serial dilution technique; details: UFPEDA 01, 20 h; outline: as §1
Staphylococcus aureus [5] = experiment: Antimicrobial activity against multidrug-resistant Staphylococcus aureus H.C. 20981 isolate after 20 hrs by twofold serial dilution technique; details: H.C. 20981, 20 h; outline: as §1
Staphylococcus aureus [6] = experiment: Antimicrobial activity against multidrug-resistant Staphylococcus aureus H.C. 20489 isolate after 20 hrs by twofold serial dilution technique; details: H.C. 20489, 20 h; outline: as §1
Staphylococcus aureus [7] = experiment: Antimicrobial activity against multidrug-resistant Staphylococcus aureus H.C. 20905 isolate after 20 hrs by twofold serial dilution technique; details: H.C. 20905, 20 h; outline: as §1
Staphylococcus aureus [8] = experiment: Antimicrobial activity against multidrug-resistant Staphylococcus aureus H.C. 21036 isolate after 20 hrs by twofold serial dilution technique; details: H.C. 21036, 20 h; outline: as §1
Enterococcus faecalis [9] = experiment: Antimicrobial activity against Enterococcus faecalis UFPEDA 138 after 20 hrs by twofold serial dilution technique; details: UFPEDA 138, 20 h
Outline: (§2)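 MIC was determined by twofold serial dilution. Bacteria were tested in plates at 10⁵ CFU/plate and read after 20 h. C. albicans was tested in tubes at 10³ CFU/tube and read after 48 h. All incubations were at 35 °C. Medium plus DMSO served as the negative control.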

Enterococcus faecalis [10] = experiment: Antimicrobial activity against multidrug-resistant Enterococcus faecalis H.C. 24962 isolate after 20 hrs by twofold serial dilution technique; details: H.C. 24962, 20 h; outline: as §1
Staphylococcus [11] = experiment: Antimicrobial activity against coagulase-negative Staphylococcus H.A.M. 338 isolate after 20 hrs by twofold serial dilution technique; details: H.A.M. 338, 20 h; outline: as §2
Enterococcus faecalis [12] = experiment: Antimicrobial activity against multidrug-resistant Enterococcus faecalis H.C. 21944 isolate after 20 hrs by twofold serial dilution technique; details: H.C. 21944, 20 h; outline: as §1
Bacillus subtilis [13] = experiment: Antimicrobial activity against Bacillus subtilis UFPEDA 16 after 20 hrs by twofold serial dilution technique; details: UFPEDA 16, 20 h; outline: as §2
Staphylococcus aureus [14] = experiment: Antimicrobial activity against multidrug-resistant Staphylococcus aureus H.C. 20794 isolate after 20 hrs by twofold serial dilution technique; details: H.C. 20794, 20 h; outline: as §1
Enterococcus faecalis [15] = experiment: Antimicrobial activity against multidrug-resistant Enterococcus faecalis H.C. 24708 isolate after 20 hrs by twofold serial dilution technique; details: H.C. 24708, 20 h; outline: as §1
[16] = tested on: Mycolicibacterium smegmatis; experiment: Antimicrobial activity against Mycobacterium smegmatis UFPEDA 71 after 20 hrs by twofold serial dilution technique; details: UFPEDA 71, 20 h; outline: as §2
Bacillus subtilis [17] = experiment: Antimicrobial activity against Bacillus subtilis UFPEDA 16 at 10 ug/disk after 24 hrs by disk diffusion method; details: UFPEDA 16, 24 h, read-out: IZ
Micrococcus luteus [18] = experiment: Antimicrobial activity against Micrococcus luteus UFPEDA 06 after 20 hrs by twofold serial dilution technique; details: UFPEDA 06, 20 h; outline: as §2
Escherichia coli [19] = experiment: Antimicrobial activity against Escherichia coli UFPEDA 224 at 10 ug/disk after 24 hrs by disk diffusion method; details: UFPEDA 224, 24 h, read-out: IZ
Outline: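 Preliminary screen: 6 mm paper disks bearing the agent placed on agar plates inoculated with a standardized microbial suspension. Negative control was DMSO-only disks. Inhibition zones are means of n = 3; no zone or a mean zone below 7 mm was scored as no sensitivity.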

Staphylococcus [20] = experiment: Antimicrobial activity against coagulase-negative Staphylococcus H.A.M. 278 isolate after 20 hrs by twofold serial dilution technique; details: H.A.M. 278, 20 h; outline: as §2
Enterococcus faecalis [21] = experiment: Antimicrobial activity against multidrug-resistant Enterococcus faecalis H.C. 21752 isolate after 20 hrs by twofold serial dilution technique; details: H.C. 21752, 20 h; outline: as §1
Micrococcus luteus [22] = experiment: Antimicrobial activity against Micrococcus luteus UFPEDA 06 at 10 ug/disk after 24 hrs by disk diffusion method; details: UFPEDA 06, 24 h, read-out: IZ
Pseudomonas aeruginosa = experiment: Antimicrobial activity against Pseudomonas aeruginosa UFPEDA 39 at 30 ug/disk after 24 hrs by disk diffusion method; details: UFPEDA 39, 24 h, read-out: IZ
[23] = tested on: Mycolicibacterium smegmatis; experiment: Antimicrobial activity against Mycobacterium smegmatis UFPEDA 71 at 30 ug/disk after 24 hrs by disk diffusion method; details: UFPEDA 71, 24 h, read-out: IZ
Serratia marcescens = experiment: Antimicrobial activity against Serratia marcescens UFPEDA 398 at 30 ug/disk after 24 hrs by disk diffusion method; details: UFPEDA 398, 24 h, read-out: IZ
Escherichia coli [24] = experiment: Antimicrobial activity against Escherichia coli UFPEDA 224 at 30 ug/disk after 24 hrs by disk diffusion method; details: UFPEDA 224, 24 h, read-out: IZ

Molecule `CC1(C)S[C@@H]2[C@H](NC(=O)[C@H](N)c3ccccc3)C(=O)N2[C@H]1C(=O)O` [AMPICILLIN] has a zone of inhibition at 10 µg/disc (Staphylococcus aureus [1]) of 38 mm, an MIC (Staphylococcus aureus [2]) of at most 1 µg/mL and a zone of inhibition at 10 µg/disc (Enterococcus faecalis [3]) of 24 mm. The MIC (Staphylococcus aureus [4]) was 2 µg/mL (≈ 5.72 µM), the MIC (Staphylococcus aureus [5]) was 2 µg/mL (≈ 5.72 µM) and the MIC (Staphylococcus aureus [6]) was at most 1 µg/mL. For the same molecule, the MIC (Staphylococcus aureus [7]) was 64 µg/mL (≈ 183 µM), the MIC (Staphylococcus aureus [8]) was 32 µg/mL (≈ 91.6 µM) and the MIC (Enterococcus faecalis [9]) was 2 µg/mL (≈ 5.72 µM). The MIC (Enterococcus faecalis [10]) was 2 µg/mL (≈ 5.72 µM), the MIC (Staphylococcus [11]) was at most 1 µg/mL and the MIC (Enterococcus faecalis [12]) was at most 1 µg/mL. The MIC (Bacillus subtilis [13]) was 2 µg/mL (≈ 5.72 µM), the MIC (Staphylococcus aureus [14]) was 2 µg/mL (≈ 5.72 µM) and the MIC (Enterococcus faecalis [15]) was 2 µg/mL (≈ 5.72 µM). For the same molecule, the MIC [16] was 64 µg/mL (≈ 183 µM), the zone of inhibition at 10 µg/disc (Bacillus subtilis [17]) was 28 mm and the MIC (Micrococcus luteus [18]) was 2 µg/mL (≈ 5.72 µM). It also gave a zone of inhibition at 10 µg/disc (Escherichia coli [19]) of 20 mm, an MIC (Staphylococcus [20]) of at most 1 µg/mL and an MIC (Enterococcus faecalis [21]) of 2 µg/mL (≈ 5.72 µM). It also gave a zone of inhibition at 10 µg/disc (Micrococcus luteus [22]) of 45 mm.

Molecule `NC[C@H]1O[C@H](O[C@H]2[C@H](O)[C@@H](O[C@H]3O[C@H](CO)[C@@H](O)[C@H](N)[C@H]3O)[C@H](N)C[C@@H]2N)[C@H](O)[C@@H](O)[C@@H]1O` [KANAMYCIN] has a zone of inhibition at 30 µg/disc (Pseudomonas aeruginosa) of 20 mm, a zone of inhibition at 30 µg/disc [23] of 40 mm and a zone of inhibition at 30 µg/disc (Serratia marcescens) of 45 mm. It also gave a zone of inhibition at 30 µg/disc (Escherichia coli [24]) of 15 mm.
